Assay results from PMC3640342 (Pharmaceutical research, 2013).
Where “and” joins values, the source holds several entries; their conditions need not be identical. Equal values may be shown once. Read-outs that look alike come from different tables or passages of the source.

How the values were obtained:
[1] = system: PrP^Sc levels in ScN2a-cl3 cells; test: cells; format: cell-based, mouse
[2] = Solubility at pH 2, pH 7.4 and in FaSSIF; format: physicochemical; settings: pH 7.4 (phosphate) buffer, room temperature overnight
Media solubility = format: physicochemical; settings: media used in the cell-based assays, 10% FBS
mouse liver microsomes = test: Hepatic microsomal stability, mouse; format: in vitro ADME; settings: 1 μM
How it was run: (§1)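 Liver microsomes from mouse, rat or human (~0.5 mg/mL final) were incubated at 37°C with test compound at 1 μM final (0.6% ACN, 0.01% DMSO) in PBS pH 7.4 ± 0.05% PS80, with 1 mM NADPH or PBS.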

rat liver microsomes = test: Hepatic microsomal stability, rat; format: in vitro ADME; settings: 1 μM
How it was run: as §1

human liver microsomes [3] = test: Hepatic microsomal stability, human; format: in vitro ADME; settings: 1 μM
How it was run: as §1

[4] = Single-dose IV PK at 1 mg/kg; format: in vivo, FVB mice; settings: IV 1 mg/kg, plasma
How it was run: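 Female FVB mice (~25 g) received 1 mg/kg by tail-vein injection in 10% DMSO in PEG400/water (1:1), 10% DMSO, or 10% ethanol in PEG400/water (1:1). Two mice per time point were killed by CO2 at 5 min and 0.25, 0.5, 1, 2, 4 and 6 h, and heparinized plasma was collected. After protein precipitation, samples were assayed by LC/MS/MS, and parameters came from noncompartmental sparse-sampling analysis.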

[5] = Single-dose oral gavage PK at 10 mg/kg; format: in vivo, FVB mice; settings: for AUClast / Cmax: mean ± SD, n = 2
How it was run: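 Female FVB mice (~25 g) were dosed at 10 mg/kg by oral gavage in 20% propylene glycol, 5% ethanol, 5% labrosol and 70% PEG400. Two mice per time point were killed by CO2 at 0.25, 0.5, 1, 2, 4, 6 and 24 h. Heparinized plasma and brain (diluted five-fold in water, homogenized) were assayed by LC/MS/MS.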

mouse plasma = settings: 1 μM
human plasma = settings: human plasma, 1 μM
[6] = mouse brain homogenate, 1 μM, corrected for dilution
[7] = cell-culture media with 10% FBS, 1 μM
[8] = system: human, mouse, rat, and dog liver microsomes; settings: 10 μM, LC/MS/MS
human liver microsomes [9] = settings: for Measured Conc.: 60 min
CYP2C19 [10] = target: CYP2C19 (Homo sapiens, UniProt P33261); settings: NADPH + N-3-B
CYP2C19 [11] = settings: NADPH + N-3-B
CYP2D6 = CYP2D6 (Homo sapiens, UniProt P10635); test: CYP phenotyping in human liver microsomes, quinidine; settings: NADPH + Quinidine
CYP1A2 = target: T1, CYP1A2 (Homo sapiens, UniProt P05177); test: CYP phenotyping in human liver microsomes, furafylline; settings: NADPH + Furafylline
T1 sequence (P05177 1-516): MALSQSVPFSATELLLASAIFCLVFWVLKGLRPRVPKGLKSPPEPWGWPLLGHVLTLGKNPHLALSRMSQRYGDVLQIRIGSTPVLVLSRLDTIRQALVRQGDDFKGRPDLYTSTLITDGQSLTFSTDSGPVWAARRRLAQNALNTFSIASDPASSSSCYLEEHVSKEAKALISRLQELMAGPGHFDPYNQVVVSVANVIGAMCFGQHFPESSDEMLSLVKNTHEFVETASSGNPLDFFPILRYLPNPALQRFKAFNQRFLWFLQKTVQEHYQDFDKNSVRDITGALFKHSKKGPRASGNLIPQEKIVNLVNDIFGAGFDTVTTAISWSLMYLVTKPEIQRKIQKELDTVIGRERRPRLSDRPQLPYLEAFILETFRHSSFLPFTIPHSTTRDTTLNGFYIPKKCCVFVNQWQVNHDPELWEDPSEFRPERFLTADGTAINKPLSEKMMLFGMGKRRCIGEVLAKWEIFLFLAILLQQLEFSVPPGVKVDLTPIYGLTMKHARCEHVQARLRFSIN

CYP3A4 = CYP3A4 (Homo sapiens, UniProt P08684); test: CYP phenotyping in human liver microsomes, ketoconazole; settings: NADPH + Ketoconazole
CYP2C9 = CYP2C9 (Homo sapiens, UniProt P11712); test: CYP phenotyping in human liver microsomes, sulfaphenazole; settings: NADPH + Sulphaphenazol
[12] = irreversible incubation condition, maximum metabolism, NADPH/No Inhibitor
[13] = reversible incubation condition, maximum metabolism, NADPH/No Inhibitor
[14] = reversible incubation condition, 1 μM, 60 min

CYP2C9, sequence (P11712 whole entry): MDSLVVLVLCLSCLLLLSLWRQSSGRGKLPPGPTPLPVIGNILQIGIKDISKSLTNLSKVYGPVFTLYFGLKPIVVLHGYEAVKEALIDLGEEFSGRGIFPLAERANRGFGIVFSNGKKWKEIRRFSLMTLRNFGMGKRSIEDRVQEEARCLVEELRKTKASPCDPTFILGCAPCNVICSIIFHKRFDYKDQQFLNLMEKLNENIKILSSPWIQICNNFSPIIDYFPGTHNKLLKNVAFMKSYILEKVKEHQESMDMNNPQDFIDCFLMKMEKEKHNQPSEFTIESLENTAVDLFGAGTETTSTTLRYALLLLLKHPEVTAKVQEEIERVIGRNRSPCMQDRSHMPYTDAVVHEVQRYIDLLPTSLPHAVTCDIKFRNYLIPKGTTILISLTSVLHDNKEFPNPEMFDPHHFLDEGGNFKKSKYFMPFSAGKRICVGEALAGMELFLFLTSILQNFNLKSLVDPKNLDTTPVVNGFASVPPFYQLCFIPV
CYP3A4, sequence (P08684 whole entry): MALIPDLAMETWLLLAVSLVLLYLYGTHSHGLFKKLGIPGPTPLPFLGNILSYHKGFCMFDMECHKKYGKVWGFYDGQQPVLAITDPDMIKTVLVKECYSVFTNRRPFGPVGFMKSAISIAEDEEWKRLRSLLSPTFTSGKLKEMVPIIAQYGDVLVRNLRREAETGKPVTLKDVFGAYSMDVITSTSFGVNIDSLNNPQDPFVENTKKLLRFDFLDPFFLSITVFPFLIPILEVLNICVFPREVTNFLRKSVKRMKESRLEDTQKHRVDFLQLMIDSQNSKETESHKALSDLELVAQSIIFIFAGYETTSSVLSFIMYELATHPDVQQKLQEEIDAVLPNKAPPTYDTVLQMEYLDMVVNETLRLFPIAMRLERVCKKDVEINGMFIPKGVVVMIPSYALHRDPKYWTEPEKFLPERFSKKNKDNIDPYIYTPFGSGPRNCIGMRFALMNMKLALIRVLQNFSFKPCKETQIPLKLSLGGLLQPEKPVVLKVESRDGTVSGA
CYP2D6, sequence (P10635 whole entry): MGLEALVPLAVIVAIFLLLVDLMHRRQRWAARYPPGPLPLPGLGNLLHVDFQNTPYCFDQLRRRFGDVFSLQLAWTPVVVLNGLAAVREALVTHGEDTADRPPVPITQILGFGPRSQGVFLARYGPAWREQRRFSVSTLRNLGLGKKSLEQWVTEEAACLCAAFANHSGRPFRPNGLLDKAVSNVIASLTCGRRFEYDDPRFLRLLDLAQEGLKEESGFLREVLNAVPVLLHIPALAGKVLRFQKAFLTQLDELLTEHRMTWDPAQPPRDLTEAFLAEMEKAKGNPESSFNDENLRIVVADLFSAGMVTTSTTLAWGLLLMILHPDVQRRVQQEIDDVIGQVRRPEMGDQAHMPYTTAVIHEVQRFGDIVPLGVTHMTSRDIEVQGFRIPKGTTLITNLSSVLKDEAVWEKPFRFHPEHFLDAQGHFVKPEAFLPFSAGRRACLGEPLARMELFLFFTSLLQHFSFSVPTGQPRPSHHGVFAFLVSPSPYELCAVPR
CYP2C19 (Homo sapiens, UniProt P33261), sequence (P33261 whole entry): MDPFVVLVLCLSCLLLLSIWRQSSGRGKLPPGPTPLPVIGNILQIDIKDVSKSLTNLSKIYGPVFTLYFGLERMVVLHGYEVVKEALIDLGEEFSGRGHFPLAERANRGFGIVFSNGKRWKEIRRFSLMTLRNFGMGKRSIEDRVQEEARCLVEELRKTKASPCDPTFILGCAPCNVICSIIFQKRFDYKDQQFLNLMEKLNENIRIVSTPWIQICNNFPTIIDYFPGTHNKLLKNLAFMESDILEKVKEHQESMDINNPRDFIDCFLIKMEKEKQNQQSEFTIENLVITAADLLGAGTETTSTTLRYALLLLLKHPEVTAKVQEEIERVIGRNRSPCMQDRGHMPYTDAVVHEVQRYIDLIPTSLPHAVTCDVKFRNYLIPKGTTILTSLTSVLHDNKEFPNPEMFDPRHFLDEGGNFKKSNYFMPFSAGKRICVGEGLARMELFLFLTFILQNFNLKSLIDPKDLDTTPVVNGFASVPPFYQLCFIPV

**Q.** Which EC50 [1] does the source give for Cc1ccc(Nc2nc(-c3ccc(-c4ccccc4)cc3)cs2)nc1 [IND24] here?
**A.** Its EC50 is 1270 nM.

**Q.** And the EC50 ([1]; read-out: EC50, unbound compound)?
**A.** The EC50 was 325 nM.

**Q.** What about the “Solubility pH 7.4” value [2] of the same molecule?
**A.** The value was under 1 μM.

**Q.** What about the “Solubility Media” value (Media solubility) of the same molecule?
**A.** Its value is over 250 µM.

**Q.** What about the “% remaining after a 60-min incubation” value (mouse liver microsomes) of the same molecule?
**A.** The value was 89%.

**Q.** And the t1/2 (mouse liver microsomes; NADPH)?
**A.** The t1/2 was over 1 h.

**Q.** And the “% remaining after a 60-min incubation” value (rat liver microsomes)?
**A.** The value was 90%.

**Q.** And the t1/2 (rat liver microsomes; NADPH)?
**A.** The t1/2 was over 1 h.

**Q.** What about the “% remaining after a 60-min incubation” value (human liver microsomes [3]) of the same molecule?
**A.** Its value is 105%.

**Q.** What about the t1/2 (human liver microsomes [3]; NADPH) of the same molecule?
**A.** Its t1/2 is over 1 h.

**Q.** What about the tmax [4] of the same molecule?
**A.** Its tmax is 4.98 min.

**Q.** And the CL ([4]; female FVB mice)?
**A.** The CL was 15.3 mL/min/kg.

**Q.** What about the Vss ([4]; female FVB mice) of the same molecule?
**A.** The Vss was 2.46 L/kg.

**Q.** And the AUClast ([4]; mean ± SD, n = 2)?
**A.** The AUClast was 2.78 ± 1.09 µM·h.

**Q.** And the Cmax ([4]; mean ± SD, n = 2)?
**A.** Its Cmax is 2490 ± 2650 nM.

**Q.** What about the t1/2 ([4]; 1 mg/kg) of the same molecule?
**A.** Its t1/2 is 2.16 h.

**Q.** And the “%F (absolute oral bioavailability)” value ([5]; PO 10 mg/kg vs IV 1 mg/kg, plasma)?
**A.** The value was 40% and 40.3%.

**Q.** What about the tmax ([5]; PO 10 mg/kg, brain) of the same molecule?
**A.** The tmax was 4 h.

**Q.** What about the AUClast ([5]; PO 10 mg/kg, brain) of the same molecule?
**A.** Its AUClast is 29.1 ± 1.24 µM·h.

**Q.** And the Cmax ([5]; PO 10 mg/kg, brain)?
**A.** Its Cmax is 2450 ± 740 nM.

**Q.** And the t1/2 ([5]; PO 10 mg/kg, plasma)?
**A.** The t1/2 was 4.65 h.

**Q.** And the tmax ([5]; PO 10 mg/kg, plasma)?
**A.** The tmax was 2 h.

**Q.** And the AUClast ([5]; PO 10 mg/kg, plasma)?
**A.** Its AUClast is 11.2 ± 1.31 µM·h.

**Q.** What about the Cmax ([5]; PO 10 mg/kg, plasma) of the same molecule?
**A.** The Cmax was 1660 ± 110 nM.

**Q.** What about the “Unbound (%)” value (mouse plasma) of the same molecule?
**A.** Its value is 6.6% and 6.63±1.55%.

**Q.** And the “Unbound (%)” value (human plasma)?
**A.** The value was 4.9% and 4.91±1.03%.

**Q.** What about the “Unbound (%)” value [6] of the same molecule?
**A.** The value was 8% and 8.20±0.35%.

**Q.** What about the “Unbound (%)” value [7] of the same molecule?
**A.** Its value is 26% and 25.7±4.93%.

**Q.** And the Metabolites observed [8]?
**A.** The Metabolites observed was “metabolites M1–M3 and M5 were observed in all of the microsomal assays while M4 was only observed in the dog liver microsomal incubation”.

**Q.** What about the “Metabolism in HLM incubations” value (human liver microsomes [9]; 1 μM, human liver microsomes) of the same molecule?
**A.** Its value is “very little metabolism”.

**Q.** What about the Disappearance % (human liver microsomes [9]; [12]) of the same molecule?
**A.** Its Disappearance % is 0 (−18) %.

**Q.** What about the “Disappearance % Δ” value (human liver microsomes [9]; [12]) of the same molecule?
**A.** Its value is 0%.

**Q.** What about the “Measured Conc.” value (human liver microsomes [9]; irreversible incubation condition, maximum metabolism, NADPH/No Inhibitor, 1 μM) of the same molecule?
**A.** Its value is 0.733 µM.

**Q.** What about the “Measured Conc.” value (human liver microsomes [9]; irreversible incubation condition, negative control, No NADPH/No Inhibitor, 1 μM) of the same molecule?
**A.** The value was 0.622 µM.

**Q.** And the Disappearance % (human liver microsomes [9]; [13])?
**A.** The Disappearance % was 0%.

**Q.** And the “Disappearance % Δ” value (human liver microsomes [9]; [13])?
**A.** Its value is 0%.

**Q.** What about the “Measured Conc.” value (human liver microsomes [9]; reversible incubation condition, maximum metabolism, NADPH/No Inhibitor, 1 μM) of the same molecule?
**A.** The value was 0.655 µM.

**Q.** And the Disappearance % (human liver microsomes [9]; reversible incubation condition, negative control, No NADPH/No Inhibitor)?
**A.** Its Disappearance % is 0%.

**Q.** What about the “Measured Conc.” value (human liver microsomes [9]; reversible incubation condition, negative control, No NADPH/No Inhibitor, 1 μM) of the same molecule?
**A.** Its value is 0.654 µM.

**Q.** What about the “CYP? (involvement of CYP2C19)” value (CYP2C19 [10]) of the same molecule?
**A.** The value was “Unlikely (unlikely for values <5)”.

**Q.** And the “Disappearance % Δ” value (CYP2C19 [10])?
**A.** The value was 0 (−18) %.

**Q.** And the Disappearance % (CYP2C19 [11])?
**A.** The Disappearance % was 18%.

**Q.** And the “Measured Conc.” value (CYP2C19 [11]; [14])?
**A.** The value was 0.537 µM.

**Q.** And the “CYP? (involvement of CYP2D6)” value (CYP2D6)?
**A.** The value was “Unlikely (unlikely for values <5)”.

**Q.** And the Disappearance % (CYP2D6)?
**A.** Its Disappearance % is 15%.

**Q.** And the “Disappearance % Δ” value (CYP2D6)?
**A.** Its value is 0 (−15) %.

**Q.** What about the “Measured Conc.” value (CYP2D6; [14]) of the same molecule?
**A.** Its value is 0.555 µM.

**Q.** And the Disappearance % (CYP1A2)?
**A.** Its Disappearance % is 0 (−23) %.

**Q.** And the “Disappearance % Δ” value (CYP1A2)?
**A.** The value was 0%.

**Q.** What about the “Measured Conc.” value (CYP1A2; irreversible incubation condition, 1 μM, 60 min) of the same molecule?
**A.** Its value is 0.766 µM.

**Q.** What about the “CYP? (involvement of CYP3A4)” value (CYP3A4) of the same molecule?
**A.** The value was “Unlikely (unlikely for values <5)”.

**Q.** What about the Disappearance % (CYP3A4) of the same molecule?
**A.** Its Disappearance % is 15%.

**Q.** What about the “Disappearance % Δ” value (CYP3A4) of the same molecule?
**A.** The value was 0 (−15) %.

**Q.** What about the “Measured Conc.” value (CYP3A4; [14]) of the same molecule?
**A.** The value was 0.557 µM.

**Q.** What about the “CYP? (involvement of CYP2C9)” value (CYP2C9) of the same molecule?
**A.** Its value is “Unlikely (unlikely for values <5)”.

**Q.** What about the Disappearance % (CYP2C9) of the same molecule?
**A.** The Disappearance % was 14%.

**Q.** And the “Disappearance % Δ” value (CYP2C9)?
**A.** Its value is 0 (−14) %.

**Q.** And the “Measured Conc.” value (CYP2C9; [14])?
**A.** The value was 0.566 µM.
